Data published in the RNAGym collection of RNA variant scans (doi:10.1126/science.aae0568).
Fewer inactive variants are shown than the library holds.

B1: tRNA (parent)
chain: GUUCCGUUGGCGUAAUGGUAACGCGUCUCCCUCCUAAGGAGAAGACUGCGGGUUCGAGUCCCGUACGGAACG

Variants of: B1
Assay: yeast fitness relative to wild type (ratio to wild type); higher = fitter; tRNA-Arg(CCU), competitive growth, 37 C, YPD
In short: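 Variants of the tRNA-Arg(CCU) gene were chemically synthesised with a 3% per-site mutation rate across 69 sites and placed at the native genomic locus in Saccharomyces cerevisiae. Six parallel replicates of the pooled strains were competed in YPD at 37°C for 24 hours, and gene amplicons from the start and end populations were read by 100-nucleotide paired-end sequencing. Darwinian fitness relative to wild type was derived from changes in genotype frequencies. Genotypes required ≥ 100 starting reads, and estimates < 0.5 were set to 0.5.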

Row | Variant | yeast fitness
1 | C4G A36U C46G C62A A69C | ≤ 0.5
2 | A15C C34G C60U | ≤ 0.5
3 | U2G U19A A21G A42C G48C C49A | ≤ 0.5
4 | A57C U64G C66U | ≤ 0.5
5 | U28G A57U G63A | 0.874
6 | A15U C29U | 0.749
7 | C22A C31A U53C A57C C60U | ≤ 0.5
8 | U7G C11G C34U G41A | 0.525
9 | C4G U35G A42C C66U | ≤ 0.5
10 | C4U C46G G63C C66A | ≤ 0.5
11 | U7C G48A | 0.884
12 | G39C A42G | 0.653
13 | C24G C60U G63A | ≤ 0.5
14 | U2C C11A C22G U53G | ≤ 0.5
15 | C11A A36G A43C G48A | 0.558
16 | C11G C30A U47G U53C | 0.597
17 | C5A G12A G18A | ≤ 0.5
18 | A14C A15U C30U C34G A43G G48C C49U C61U | ≤ 0.5
19 | G23A A43C U59A | 0.639
20 | C4G A15G G23A C34G G67A | 0.556
21 | A15G A57U A65U | ≤ 0.5

Row | Variant | yeast fitness
22 | A20U A36G G68A | 0.574
23 | A20U U35C A36G C55G | 0.578
24 | C4G U7G G9A A20G C22A G41A | ≤ 0.5
25 | U7A A20C G25A G68C | ≤ 0.5
26 | A36U A45U C46A G68A | ≤ 0.5
27 | U32A U54C | 0.629
28 | A40C G67A | 0.846
29 | U19C G23A C29G | ≤ 0.5
30 | U16G U53C C61G | ≤ 0.5
31 | C27A U35A A43U | ≤ 0.5
32 | G18C G44A G63C A65C | ≤ 0.5
33 | U8G A20U G44C | 0.558
34 | A42U G56A G63C | ≤ 0.5
35 | G18C C22G G56A | 0.568
36 | C4U C33A G48C | ≤ 0.5
37 | C4A C5U C22U C34A C62G | ≤ 0.5
38 | C34U G41C C60A | ≤ 0.5
39 | G23C C30G G39C | 0.501
40 | C4U C5G A40G G51C U59A C61A A69U | ≤ 0.5
41 | G17U | 0.851
42 | C4A U16C G17A U32C | ≤ 0.5

Row | Variant | yeast fitness
43 | C11G A15C C24G C46A | 0.546
44 | A65U G67C | 0.64
45 | G23A C34A | 0.523
46 | C5U A21U A57U C60A | ≤ 0.5
47 | U2A C22U G56A | 0.551
48 | U35C A45C C49G G56A A57U G63A | ≤ 0.5
49 | C29U U53A C61U U64C | ≤ 0.5
50 | G9A A43U | 1.08
51 | C27U G38C A57G A65C | ≤ 0.5
52 | C4U C22G G48A C60G | ≤ 0.5
53 | C22G G44C C55U | 0.564
54 | A42C G48A G50A C61G | 0.553
55 | A42U G52C | 0.694
56 | C30G C60A C66U | 0.551
57 | A37C U47A | 0.674
58 | C62A A65U | 0.772
59 | C30A C33G A40G | ≤ 0.5
60 | U7A A42U A45G | ≤ 0.5
61 | C4U C24A U59G C62U A70G | ≤ 0.5
62 | C4G A65U G68U | 1.11
63 | C27U U32C C46G | 0.765

Row | Variant | yeast fitness
64 | U28C A42C C60U | 0.589
65 | A14G A42G C46G | 0.517
66 | C27U C33U C66U | 0.536
67 | A21U C31U A57U | ≤ 0.5
68 | A20C C27U A36G | 0.62
69 | C34U A36C U53C G67A | ≤ 0.5
70 | G17C C24U C49U U59A | 0.533
71 | A21G C55G | 0.671
72 | G10A U16A C31A G51A | 0.584
73 | G25C C61U | 1.1
74 | U28C A37C A40U | 0.568
75 | U16A U32G C55G | ≤ 0.5
76 | U3G A43G G56A | 0.601
77 | A15U C22G U32A C66A | ≤ 0.5
78 | U8C G50C | 0.663
79 | C11U U28A G58C A70C | ≤ 0.5
80 | U16G U19A G23C C49U | ≤ 0.5
81 | G6A U16A G25C | 0.644
82 | C34G U54A | 0.563
83 | C11A C29U A57C | 0.732
